Results: ChEMBL document CHEMBL3808346, “Optimization of the phenylurea moiety in a phosphoinositide 3-kinase (PI3K) inhibitor to improve water solubility and the PK profile by introducing a solubilizing group and ortho substituents” (Bioorg Med Chem, 2016)
≈ marks a conversion by molar mass, not a printed value.

Tests used:
[1] = Solubility of compound in FaSSIF at pH 6.5 by HPLC-UV analysis; assay type: physicochemical
Procedure, shortened: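 A 4-mM or 1-mM DMSO stock was freeze-dried and the residue taken up in FaSSIF (pH 6.5: sodium taurocholate, lecithin, KH2PO4, KCl, NaOH). Sonicated 10 min, shaken 2 h, centrifuged 10 min at 3000 rpm and filtered. Filtrate measured by HPLC-UV against each compound's calibration curve.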

[2] = molecular target: PI3-kinase p110-alpha/p85-alpha (Homo sapiens, UniProt P42336); experiment: Inhibition of human PI3K p110alpha/p85alpha expressed in baculovirus preincubated for 20 mins followed by addition of phosphorylate phosphatidylinositol-4,5-bisphosphate as substrate and ATP measured after 15 mins by AlphaScreen competition assay
Chain of PI3-kinase p110-alpha/p85-alpha (P27986 whole entry): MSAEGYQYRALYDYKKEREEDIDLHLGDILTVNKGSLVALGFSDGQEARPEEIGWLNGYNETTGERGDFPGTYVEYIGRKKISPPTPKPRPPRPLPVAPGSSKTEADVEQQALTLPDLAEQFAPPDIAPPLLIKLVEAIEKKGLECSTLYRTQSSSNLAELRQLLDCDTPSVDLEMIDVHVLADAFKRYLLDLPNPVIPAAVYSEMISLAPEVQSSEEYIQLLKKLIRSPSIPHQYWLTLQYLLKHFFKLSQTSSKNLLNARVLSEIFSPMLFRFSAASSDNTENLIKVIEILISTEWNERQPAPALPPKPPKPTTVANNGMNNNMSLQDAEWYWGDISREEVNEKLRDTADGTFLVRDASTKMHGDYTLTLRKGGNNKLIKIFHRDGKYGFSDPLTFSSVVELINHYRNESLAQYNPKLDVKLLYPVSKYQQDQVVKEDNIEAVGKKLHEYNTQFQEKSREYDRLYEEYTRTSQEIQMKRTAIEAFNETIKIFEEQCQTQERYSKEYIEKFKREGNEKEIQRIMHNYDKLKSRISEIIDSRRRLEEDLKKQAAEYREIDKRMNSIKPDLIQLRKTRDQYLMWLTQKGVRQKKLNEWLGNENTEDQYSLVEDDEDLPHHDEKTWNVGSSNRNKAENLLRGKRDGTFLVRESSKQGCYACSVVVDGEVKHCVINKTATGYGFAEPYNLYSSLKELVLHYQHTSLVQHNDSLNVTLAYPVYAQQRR
Chain of PI3-kinase p110-alpha/p85-alpha (P42336 whole entry): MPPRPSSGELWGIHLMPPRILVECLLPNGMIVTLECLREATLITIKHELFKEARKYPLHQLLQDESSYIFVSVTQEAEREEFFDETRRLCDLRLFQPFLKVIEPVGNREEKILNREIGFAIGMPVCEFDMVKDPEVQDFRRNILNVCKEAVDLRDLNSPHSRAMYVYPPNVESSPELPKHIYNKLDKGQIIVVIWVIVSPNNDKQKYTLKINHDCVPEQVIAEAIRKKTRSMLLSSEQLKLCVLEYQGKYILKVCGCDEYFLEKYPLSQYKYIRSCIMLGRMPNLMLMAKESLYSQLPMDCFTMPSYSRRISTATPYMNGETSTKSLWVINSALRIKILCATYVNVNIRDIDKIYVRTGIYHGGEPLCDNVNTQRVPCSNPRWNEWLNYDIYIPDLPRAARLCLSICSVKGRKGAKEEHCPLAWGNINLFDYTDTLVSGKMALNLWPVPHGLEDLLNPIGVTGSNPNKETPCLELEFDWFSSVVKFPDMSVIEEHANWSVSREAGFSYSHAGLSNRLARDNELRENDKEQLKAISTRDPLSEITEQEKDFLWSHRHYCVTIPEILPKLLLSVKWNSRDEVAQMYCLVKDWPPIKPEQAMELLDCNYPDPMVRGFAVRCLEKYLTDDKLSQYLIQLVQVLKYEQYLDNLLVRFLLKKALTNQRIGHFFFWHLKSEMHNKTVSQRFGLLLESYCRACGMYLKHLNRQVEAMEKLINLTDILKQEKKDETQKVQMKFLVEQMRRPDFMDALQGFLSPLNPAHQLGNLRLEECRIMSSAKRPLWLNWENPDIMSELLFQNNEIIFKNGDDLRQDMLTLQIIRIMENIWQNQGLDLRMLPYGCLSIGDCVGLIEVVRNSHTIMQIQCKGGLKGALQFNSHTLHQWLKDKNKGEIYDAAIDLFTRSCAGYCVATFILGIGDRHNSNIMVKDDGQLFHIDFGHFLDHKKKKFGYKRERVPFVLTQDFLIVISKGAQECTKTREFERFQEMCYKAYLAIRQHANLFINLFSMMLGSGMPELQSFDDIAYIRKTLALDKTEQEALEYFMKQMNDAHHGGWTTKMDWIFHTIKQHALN
Procedure, shortened: (§1)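 Purified baculovirus-expressed human p110/p85α preincubated with compound 20 min at room temperature. Then 4 µM PI(4,5)P2 and 10 µM ATP (5 mM Hepes pH 7.5, 2.5 mM MgCl2) added for 15 min at 37 °C. PIP3 product detected by AlphaScreen competition using GST-GRP1, biotin-PIP3 and anti-GST acceptor/streptavidin donor beads, 1 h at room temperature.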

[3] = Cmax in Balb/c nude mouse at 50 mg/kg, po measured after 24 hrs by LC-MS/MS analysis; assay type: ADME, organism-based; design: dose 50 mg/kg, route oral; details: in vivo
Procedure, shortened: (§2)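 Female BALB/c-nu mice, n=2 per group, single oral dose of 50 mg/kg given as a solution in 10% DMSO, 10% Cremophor EL, 15% PEG400, 15% HPCD. Heparinized blood drawn at 0.25, 2, 4, 7 and 24 h; plasma stored at –80 °C. Plasma levels by LC–MS/MS; parameters by non-compartmental analysis.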

[4] = AUC in Balb/c nude mouse at 50 mg/kg, po measured after 24 hrs by LC-MS/MS analysis; assay type: ADME, organism-based; design: dose 50 mg/kg, time < 24 hr, route oral; details: in vivo; procedure, shortened: as §2
PI3K p110 beta/p85 alpha = PI3K p110 beta/p85 alpha (Homo sapiens, UniProt P42338); experiment: Inhibition of human PI3K p110beta/p85alpha expressed in baculovirus preincubated for 20 mins followed by addition of phosphorylate phosphatidylinositol-4,5-bisphosphate as substrate and ATP measured after 15 mins by AlphaScreen competition assay; procedure, shortened: as §1
Chain of PI3K p110 beta/p85 alpha (P27986 whole entry): as the sequence (P27986 whole entry) above
Chain of PI3K p110 beta/p85 alpha (P42338 whole entry): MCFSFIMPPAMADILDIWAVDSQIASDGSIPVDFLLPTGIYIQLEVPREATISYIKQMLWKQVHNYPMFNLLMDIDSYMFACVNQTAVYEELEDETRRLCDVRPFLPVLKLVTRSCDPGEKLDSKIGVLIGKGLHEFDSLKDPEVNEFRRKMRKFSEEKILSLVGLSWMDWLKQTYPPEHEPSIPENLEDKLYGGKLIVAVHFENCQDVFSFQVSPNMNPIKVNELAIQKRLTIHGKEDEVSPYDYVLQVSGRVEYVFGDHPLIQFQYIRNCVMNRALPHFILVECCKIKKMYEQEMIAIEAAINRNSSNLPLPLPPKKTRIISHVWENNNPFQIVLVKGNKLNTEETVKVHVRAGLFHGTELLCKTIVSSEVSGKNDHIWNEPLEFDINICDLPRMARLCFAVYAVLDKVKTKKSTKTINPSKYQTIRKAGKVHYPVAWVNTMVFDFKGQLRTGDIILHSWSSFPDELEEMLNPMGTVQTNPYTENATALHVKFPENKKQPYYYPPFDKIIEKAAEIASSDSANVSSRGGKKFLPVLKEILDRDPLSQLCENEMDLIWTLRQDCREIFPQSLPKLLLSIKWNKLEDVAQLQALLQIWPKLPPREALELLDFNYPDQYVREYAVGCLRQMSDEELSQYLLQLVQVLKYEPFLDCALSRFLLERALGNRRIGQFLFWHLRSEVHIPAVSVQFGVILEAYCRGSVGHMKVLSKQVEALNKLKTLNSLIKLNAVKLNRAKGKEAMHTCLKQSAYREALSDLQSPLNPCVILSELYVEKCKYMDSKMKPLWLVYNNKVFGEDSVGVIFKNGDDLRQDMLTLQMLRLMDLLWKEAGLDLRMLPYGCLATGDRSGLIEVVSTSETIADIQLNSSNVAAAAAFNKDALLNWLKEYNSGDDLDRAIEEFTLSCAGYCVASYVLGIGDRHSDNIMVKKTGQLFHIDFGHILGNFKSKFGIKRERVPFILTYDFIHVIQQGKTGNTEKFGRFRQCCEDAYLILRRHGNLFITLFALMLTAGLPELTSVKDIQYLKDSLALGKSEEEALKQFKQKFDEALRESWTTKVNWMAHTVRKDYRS

[5] = Antiproliferative activity against PTEN negative human PC3 cells measured after 96 hrs by CCK-8 assay; assay type: functional, cell-based; details: PC-3, 96 h
Procedure, shortened: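 PC-3 prostate cells (ATCC) exposed to a range of compound concentrations for 96 hours; growth inhibition read with Cell Counting Kit-8.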

[6] = Antitumor activity PTEN negative human PC3 cells xenografted into nude mouse assessed as tumor growth inhibition at 6.25 mg/kg, qd administered orally for 11 days; assay type: functional; details: PC-3, po, 264 h, read-out: TGI
Procedure, shortened: (§3)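 PC-3 grown as subcutaneous tumors in nude mice; dosing began (day 0) at about 130 mm3. Four mice per group, randomized to vehicle or drug by oral sonde once daily on days 0–10; vehicle 10% DMSO, 10% Cremophor EL, 15% PEG400, 15% HPCD. TV = (L W²)/2; TGI = [1 − (T − T0)/(C − C0)] × 100; body weight as W/W0 × 100.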

[7] = Permeability of compound by PAMPA method; assay type: ADME; details: read-out: permeability
Mus musculus = experiment: Toxicity in nude mouse xenografted with PTEN negative human PC3 cells assessed as body weight loss; assay type: organism-based, PC-3; details: in vivo; procedure, shortened: as §3
[8] = Metabolic stability in mouse liver microsomes assessed as clearance; assay type: ADME; details: read-out: CLH
[9] = Metabolic stability in human liver microsomes assessed as clearance; assay type: ADME; details: read-out: CLH

| solubility [1] [µg/mL] | IC50 [2] [nM] | SMILES | IC50 [5] [nM] | further results |
| --- | --- | --- | --- | --- |
| < 12 |  | Nc1ncc(-c2nc(N3CCOCC3)nc3c2CCN3c2cccnc2)cn1 |  |  |
| < 3 |  | Nc1ncc(-c2nc(N3CCOCC3)nc3c2CCN3C(=O)Nc2ccccc2)cn1 |  | Cmax [3]: 104 ng/mL; AUC at 24 h [4]: 437 ng·h/mL |
| < 3 | 130 | CN(C(=O)N1CCc2c(-c3cnc(N)nc3)nc(N3CCOCC3)nc21)c1ccccc1 |  |  |
| 56 (≈ 143 µM) | 260 | Cc1nc(N)ncc1-c1nc(N2CCOCC2)nc2c1CCN2c1cccnc1 |  |  |

Further lines, the compound ahead of its results:

| SMILES | solubility [1] [µg/mL] | IC50 [2] [nM] | IC50 [5] [nM] | further results |
| --- | --- | --- | --- | --- |
| Cc1ccccc1NC(=O)N1CCc2c(-c3cnc(N)nc3)nc(N3CCOCC3)nc21 | < 14 | 52 |  |  |
| CCN1CCN(c2cc(F)c(NC(=O)N3CCc4c(-c5cnc(N)nc5)nc(N5CCOCC5)nc43)c(F)c2)CC1 | 20 (≈ 35.3 µM) |  | 58 | Cmax [3]: 460 ng/mL; AUC at 24 h [4]: 5680 ng·h/mL; IC50 (PI3K p110 beta/p85 alpha): 7 nM; inhibition in vivo at 6.25 mg/kg [6]: 82%; Papp [7]: 1.1 ×10⁻⁶ cm/s; Activity (Mus musculus): Non-toxic; microsomal CLint [8]: 7.6 µL/min/mg; microsomal CLint [9]: 2.2 µL/min/mg |
| CC(C)c1ccccc1NC(=O)N1CCc2c(-c3cnc(N)nc3)nc(N3CCOCC3)nc21 | 13 (≈ 28.2 µM) | 81 |  |  |
| CCc1ccccc1NC(=O)N1CCc2c(-c3cnc(N)nc3)nc(N3CCOCC3)nc21 |  | 64 |  |  |
| CCN1CCN(c2ccc(NC(=O)N3CCc4c(-c5cnc(N)nc5)nc(N5CCOCC5)nc43)c(C)c2)CC1 | 11 (≈ 20.2 µM) |  | 210 |  |
| CCN1CCN(C(=O)c2ccc(NC(=O)N3CCc4c(-c5cnc(N)nc5)nc(N5CCOCC5)nc43)c(C)c2)CC1 | < 18 | 26 | 250 |  |
